Data: paper PMC8177101 (Chemical research in toxicology, 2020)

Key:
[1] = CellTiter Glo cytotoxicity; type: cell-based; conditions: human
Method in brief: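 Human HapMap lymphoblastoid lines grown in RPMI 1640 with 15% heat-inactivated FBS at 37 °C, 5% CO2, low passage (<10). Preliminary cytotoxicity dose-response to the test compound (a diepoxide) read by CellTiter Glo as cellular ATP level; IC50 taken from the dose-response curves.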

[2] = system: HapMap lymphoblastoid cell lines; assay: Micronuclei; type: cell-based, human; conditions: then 96 h in fresh media, averaged over all cell lines
Method in brief: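 Ten GSTT1-negative and 8 GSTT1-positive lymphoblastoid lines were grown in RPMI 1640 with 15% heat-inactivated FBS at 37 °C, 5% CO2, passage <10. Cells were seeded at 0.5 million per 4 ml and rested 24 h. They were exposed to 0, 5 or 10 μM test compound for 6 h in triplicate, pelleted, then held 96 h in fresh medium. Micronuclei were scored with the Litron kit by flow cytometry.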

[3] = ref [10], [11]; cited from earlier work
[4] = system: HapMap lymphoblastoid cell lines; assay: Apoptosis, Annexin V / PI flow cytometry; type: cell-based, human; conditions: 0, 5 or 10 μM DEB, 24 h, 18 cell lines; Anova p < 0.001

## C1OC1C1CO1 (centres unmarked) [DEB, 1,2,3,4-diepoxybutane]
[1]
  IC50: 2 to 6 µM
[2]; 5 μM DEB 6 h
  fold increase of mean percent of MN positive cells: 1.8 fold
[2]; 10 μM DEB 6 h
  fold increase of mean percent of MN positive cells: 2.4 fold
[3]
  mutagenic potency as compared to BD-derived monoepoxides: up to 200 fold
[4]
  percentage of Annexin V-labeled cells: increase in the percentage of Annexin V-labeled cells
